The values below come from PMC12272566 (RSC Advances, 2025).

Type in all cases: biochemical
Assay [1] concerns the target T1, aldose reductase (Rattus norvegicus, UniProt P07943). Kind of assay: inhibitory kinetic assay on aldose reductase. The method in brief:
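Aldose reductase from rat lens tissue. Reactions held NADPH (0.3 mM), phosphate buffer (100 mM, pH 6.2) and lithium sulfate (0.6 mM), with DL-glyceraldehyde substrate at several concentrations, with or without test compound, at 37 °C for 10 min. NADPH decrease was read at 340 nm. Rates were fitted by nonlinear Michaelis–Menten regression with Lineweaver–Burk, Dixon and slope secondary plots to derive Km, Vmax and Ki.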

In assay [2] the target is T1, aldose reductase. Kind of assay: aldose reductase inhibition assay.
Another assay addresses α-glucosidase (Saccharomyces cerevisiae, UniProt P53341). Kind of assay: inhibitory kinetic assay on α-glucosidase.

Chain of α-glucosidase (P53341 whole entry): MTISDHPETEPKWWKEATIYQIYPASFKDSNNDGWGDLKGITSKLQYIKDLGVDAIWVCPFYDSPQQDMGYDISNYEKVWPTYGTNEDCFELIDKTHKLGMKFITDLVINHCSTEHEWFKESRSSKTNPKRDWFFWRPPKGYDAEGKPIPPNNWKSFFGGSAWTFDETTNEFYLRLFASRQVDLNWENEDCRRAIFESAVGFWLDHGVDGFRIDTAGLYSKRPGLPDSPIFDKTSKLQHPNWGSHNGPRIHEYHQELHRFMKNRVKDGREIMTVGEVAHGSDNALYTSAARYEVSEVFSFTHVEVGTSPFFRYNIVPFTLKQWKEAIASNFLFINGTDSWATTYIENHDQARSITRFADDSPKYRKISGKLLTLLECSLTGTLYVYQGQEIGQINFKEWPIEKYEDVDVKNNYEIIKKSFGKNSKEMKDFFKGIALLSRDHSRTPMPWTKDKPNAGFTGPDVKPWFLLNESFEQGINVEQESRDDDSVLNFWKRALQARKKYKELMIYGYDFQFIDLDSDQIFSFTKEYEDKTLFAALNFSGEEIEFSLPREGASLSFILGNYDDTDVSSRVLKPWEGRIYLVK

In general, Ki refers to the equilibrium dissociation constant of an inhibitor or competing ligand from its target. A higher Ki goes with a looser hold on the target. The term IC50 denotes the concentration needed to halve the response being measured. `COc1cc(O)cc(/C=C/c2ccc(O)cc2)c1` [pinostilbene, 3-methoxy-4′,5-dihydroxy-trans-stilbene]: the values for the inhibition constant Ki on aldose reductase [1] and on α-glucosidase were 60 ± 4.64 µM and 14.3 ± 1.49 µM, respectively. In addition, on aldose reductase [1] (Vmax decreased, Km fixed), the “inhibition type against aldose reductase” value is “noncompetitive-type inhibition”. Further, the IC50 on aldose reductase [2] amounted to 55.4 ± 4.31 µM. The “inhibition type against α-glucosidase” value against α-glucosidase (Vmax decreased, Km fixed) is recorded as “noncompetitive-type inhibition”.
`COc1cc(/C=C/c2ccc(O)cc2)cc(OC)c1` [pterostilbene]: the “effect on aldose reductase inhibition (in words)” value on aldose reductase [2] (0–10 mM tested, data not shown) was “weak effect”.
